Source: ChEMBL document CHEMBL3808356, “Dihydrochelerythrine and its derivatives: Synthesis and their application as potential G-quadruplex DNA stabilizing agents” (Bioorg Med Chem, 2016)
Active and inactive are the calls of the source. No cut-off for these calls is given here.

Tests used:
[1] = Binding affinity to c-myc G-quadruplex DNA (unknown origin) by UV-visible absorption spectroscopic analysis
Procedure, shortened: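 UV–vis titration, 225–600 nm, 10 mm cuvette. Ligand at 30 µM in 100 mM KCl, 10 mM lithium cacodylate pH 7.2 was titrated to saturation with c-MYC DNA pre-annealed in the same buffer (95 °C 5 min, slow cooling). Binding constant from a half-reciprocal fit; mean of 3 independent experiments.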

[2] = Binding affinity to c-myc DNA mutant (unknown origin) up to 80 uM incubated for 30 mins by Taq DNA polymerase stop assay
Procedure, shortened: (§1)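 Taq polymerase stop assay. 32P-labelled primer plus 50 nM cold primer annealed to 100 nM template carrying c-MYC quadruplex or mutated c-MYC sequence. Ligand 0–80 µM, 30 min at room temperature, then 0.5 U Taq, 55 °C for 30 min. Products run on 15% denaturing PAGE and phosphorimaged. Normalised % stop product plotted against ligand concentration; IC50 is 50% stop. Two independent experiments.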

[3] = Binding affinity to c-myc G-quadruplex DNA (unknown origin) incubated for 30 mins by Taq DNA polymerase stop assay; procedure, shortened: as §1
[4] = Binding affinity to duplex DNA (unknown origin) assessed as change in melting temperature at 50 uM by circular dichroism spectroscopic analysis
Procedure, shortened: (§2)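 CD melting of 10 µM DNA strand in 10 mM lithium cacodylate pH 7.2 with 90 mM LiCl and 10 mM KCl (c-KIT1 and duplex). c-KIT1 annealed at 95 °C for 5 min, slowly cooled, then given 5 equiv ligand (50 µM) overnight. Ellipticity read at 263 nm, 1 °C/min from 15–95 °C for c-KIT1. Sigmoidal Boltzmann fit. ΔTm = Tm(DNA+ligand) − Tm(DNA).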

A-431 [5] = experiment: Antiproliferative activity against human A431 cells assessed as reduction in cell viability at 20 uM after 72 hrs by MTT assay relative to control; type: functional; settings: A-431, 72 h
Procedure, shortened: (§3)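 Human cancer lines from ATCC, cultured per supplier instructions; ~5000 cells/well seeded 24 h before treatment at 37 °C, CO2. Exposed to vehicle (0.5% DMSO) or serially diluted compound (0.1 to 15 or 20 µM) for 72 h at 37 °C. MTT 100 µg added, 4 h at 37 °C; formazan dissolved in DMSO, absorbance 570 nm. Percent inhibition vs vehicle wells; triplicate, mean ± SEM.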

[6] = (§4) Antiproliferative activity against human HCT116 cells assessed as reduction in cell viability at 20 uM after 72 hrs by MTT assay relative to control; type: functional; settings: HCT-116, 72 h; procedure, shortened: as §3
[7] = Binding affinity to c-myc G-quadruplex DNA (unknown origin) assessed as change in melting temperature at 50 uM by circular dichroism spectroscopic analysis
Procedure, shortened: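 CD melting: c-MYC DNA 10 µM strand in 10 mM lithium cacodylate pH 7.2, 1 mM KCl, 99 mM LiCl. Annealed 95 °C 5 min, cooled slowly to room temperature, then 5 equiv ligand (50 µM) added and incubated overnight. Ellipticity at 263 nm, 20–95 °C at 1 °C/min. Sigmoidal Boltzmann fit; ΔTm = Tm(DNA+ligand) − Tm(DNA).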

[8] = Binding affinity to c-myc G-quadruplex DNA (unknown origin) assessed as stabilization of preformed parallel topology up to 5 molar equivalents by circular dichroism spectroscopic analysis in absence of metal ion
Procedure, shortened: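 Ligand added from a 5 mM DMSO stock up to 5 equiv. Scanned 220–320 nm, 1.0 mm cuvette, 100 nm/min, 25 °C. Each spectrum is the average of 3 scans.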

[9] = Binding affinity to c-Kit1 G-quadruplex DNA (unknown origin) assessed as stabilization of preformed parallel topology up to 5 molar equivalents by circular dichroism spectroscopic analysis in absence of metal ion
Procedure, shortened: (§5)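 CD titration of promoter quadruplex DNA (12.5 µM strand) in 50 mM Tris-HCl pH 7.2, no added monovalent cations. Ligand from 5 mM DMSO stock added stepwise by molar equivalents. Spectra 220–320 nm, 1 mm path, 25 °C, 100 nm/min, 2 s response, average of 3 scans. Ellipticity change at ~260 nm (positive) and ~240 nm (negative) followed.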

[10] = Binding affinity to c-Kit1 G-quadruplex DNA (unknown origin) assessed as change in melting temperature at 50 uM by circular dichroism spectroscopic analysis; procedure, shortened: as §2
MDA-MB-231 [11] = experiment: Antiproliferative activity against human MDA-MB-231 cells assessed as reduction in cell viability at 20 uM after 72 hrs by MTT assay relative to control; type: functional; settings: MDA-MB-231, 72 h; procedure, shortened: as §3
MDA-MB-231 [12] = experiment: Antiproliferative activity against human MDA-MB-231 cells assessed as reduction in cell viability at 15 uM after 72 hrs by MTT assay relative to control; type: functional; procedure, shortened: as §3
[13] = Antiproliferative activity against human HCT116 cells assessed as reduction in cell viability at 15 uM after 72 hrs by MTT assay relative to control; type: functional, HCT-116; procedure, shortened: as §3
A-431 [14] = experiment: Antiproliferative activity against human A431 cells assessed as reduction in cell viability at 15 uM after 72 hrs by MTT assay relative to control; type: functional, cell-based; procedure, shortened: as §3
PC-3 = experiment: Antiproliferative activity against human PC3 cells at 0.1 to 20 uM after 72 hrs by MTT assay; type: functional, cell-based; procedure, shortened: as §3
A549 = experiment: Antiproliferative activity against human A549 cells at 0.1 to 20 uM after 72 hrs by MTT assay; type: functional, cell-based; procedure, shortened: as §3
HeLa = experiment: Antiproliferative activity against human HeLa cells at 0.1 to 20 uM after 72 hrs by MTT assay; type: functional, cell-based; procedure, shortened: as §3
HCT-116 = experiment: as §4; type: functional; procedure, shortened: as §3
[15] = Binding affinity to c-myc G-quadruplex DNA (unknown origin) assessed as stabilization of preformed parallel topology at 1 to 6 molar equivalents by circular dichroism spectroscopic analysis in absence of metal ion; procedure, shortened: as §5
[16] = Binding affinity to telomeric DNA (unknown origin) assessed as change in melting temperature at 50 uM by circular dichroism spectroscopic analysis in presence of K+ ion
Procedure, shortened: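 CD melting: telomeric DNA 10 µM in 10 mM lithium cacodylate pH 7.2 with 10 mM KCl, 90 mM LiCl, plus ligand. Ellipticity followed against temperature; ΔTm taken as Tm with ligand minus Tm of DNA alone.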

| SMILES | inhibition at 20 µM (A-431 [5]) [%] | ΔTm [7] [°C] | Activity [9] | inhibition at 20 µM (MDA-MB-231 [11]) [%] | inhibition (A-431 [14]) | Activity (PC-3) | Activity (A549) | Activity (HeLa) | also measured |
| --- | --- | --- | --- | --- | --- | --- | --- | --- | --- |
| COc1ccc2c(c[n+](C)c3c4cc5c(cc4ccc23)OCO5)c1OC [CHELERYTHRINE] | 100 | 19.6 | Active | 100 |  |  |  |  | K [1]: 7.35 ×10⁵ /M; Activity [2]: inactive; Activity [3]: Dose-dependent effect; IC50 [3]: 6.6 µM; ΔTm [4]: 0.1 °C; inhibition at 20 µM [6]: 100%; Activity [8]: Active; ΔTm [10]: 24.3 °C |
| COc1cccc2c1C(=O)c1c(O)c3c(c(O)c1C2=O)C[C@@](O)(C(=O)CO)C[C@@H]3O[C@H]1C[C@H](N)[C@H](O)[C@H](C)O1 [DOXORUBICIN] | 98.1 |  |  | 92.7 |  |  |  |  | inhibition at 20 µM [6]: 98% |
| COc1ccc2c(c1OC)C(CC(C)=O)N(C)c1c-2ccc2cc3c(cc12)OCO3 (racemic) [listing 1 of 2 here] |  |  |  |  |  |  |  |  | inhibition at 15 µM (MDA-MB-231 [12]; Homo sapiens, MDA-MB-231, 72 h): 16.1%; inhibition at 15 µM ([13]; Homo sapiens, HCT-116, 72 h): 28.7% |
| COc1ccc2c(c1OC)C(CC(C)=O)N(C)c1c-2ccc2cc3c(cc12)OCO3 (stereo in doubt) [listing 1 of 2 here] |  |  |  |  | inactive | inactive | inactive | inactive |  |
| COc1ccc2c(c1OC)CN(C)c1c-2ccc2cc3c(cc12)OCO3 [DIHYDROCHELERYTHRINE] | 30.4 | 24 | Active | 8.65 |  | inactive | inactive | inactive | K [1]: 5.5 ×10⁵ /M; Activity [2]: inactive; Activity [3]: Dose-dependent effect; IC50 [3]: 5.8 µM; ΔTm [4]: -1 °C; inhibition (HCT-116): inactive; Activity [8]: Active; ΔTm [10]: 17.6 °C |
| COc1ccc2c(c1OC)C(CC(C)=O)N(C)c1c-2ccc2cc3c(cc12)OCO3 (single isomer, unassigned; (+)) [listing 1 of 2 here] |  |  |  |  | inactive | inactive | inactive | inactive |  |
| COc1ccc2c(c1OC)C(CC(C)=O)N(C)c1c-2ccc2cc3c(cc12)OCO3 (stereo in doubt) [listing 2 of 2 here] |  |  |  |  |  |  |  |  | inhibition (INH) (MDA-MB-231 [12]): 20.81%; inhibition (INH) [13]: 36.88% |
| COc1ccc2c(c1OC)C(CC(C)=O)N(C)c1c-2ccc2cc3c(cc12)OCO3 (single isomer, unassigned; (+)) [listing 2 of 2 here] |  |  |  |  |  |  |  |  | inhibition (INH) (MDA-MB-231 [12]): 24.3%; inhibition (INH) [13]: 47.84% |
| COc1ccc2c(c1OC)C(CC(C)=O)N(C)c1c-2ccc2cc3c(cc12)OCO3 (racemic) [listing 2 of 2 here] |  | 2.6 | inactive |  | inactive | inactive | inactive | inactive | Activity [15]: Active; ΔTm [16]: 1 °C |
